Assay results pooled from the literature.
Compare with care: the assays were run in different laboratories.
Cell line: HepG2
Effect on: cell growth or viability

| SMILES | technique | tested at | time | measurement | value |
| --- | --- | --- | --- | --- | --- |
| COc1ccc(-c2cc(-c3ccc(OC)cc3)c3c(=O)n(C)c(=O)n(C)c3n2)cc1 | MTT |  | 48 h | IC50 | 17.3 µM |
| O=C(C=Cc1ccccc1)Nc1ccc(Oc2nnc(-c3ccc(Cl)cc3)c3ccccc23)cc1 | MTT | 1.25 µM |  | cell death | 62.6% |
| CCOC(=O)c1nn(-c2cccc(Cl)c2)/c(=N/N=C(\C)c2ccc(NC(=O)c3ccccc3)cc2)s1 | MTT | 5 µM |  | viability | 3% |
| Cc1nc2ccc(CN(C)c3ccc(C(=O)N[C@@H](CCC(=O)O)C(=O)O)s3)cc2c(=O)[nH]1 | MTT |  | 48 h | IC50 | 1.34 µM |
| CC(=O)c1nn(-c2ccccc2Cl)/c(=N/N=C(\C)c2ccc(NC(=O)c3ccccc3)cc2)s1 | MTT | 1.25 µM |  | viability | 5.77% |
| CC(=NNC(=O)c1ccccc1O)c1ccc(Nc2nnc(-c3ccc(Cl)cc3)c3ccccc23)cc1 | MTT | 1.25 µM | 24 h | viability | 87.2% |
| CN(C)c1cc(NC(=O)CCc2ccccc2)c(O)c2c1C[C@H]1C[C@H]3[C@H](N(C)C)C(O)=C(C(N)=O)C(=O)[C@@]3(O)C(O)=C1C2=O | ATP luminescence |  | 72 h | IC50 | 165 µg/mL |
| COc1cccc2c1C(=O)c1c(O)c3c(c(O)c1C2=O)C[C@@](O)(C(=O)CO)C[C@@H]3O[C@H]1C[C@H](N)[C@H](O)[C@H](C)O1 | MTT |  | 72 h | IC50 | 0.54 µM |
| CCOC(=O)c1nn(-c2cccc(Cl)c2)/c(=N/N=C(\C)c2ccc(NC(=O)c3ccc(Cl)cc3)cc2)s1 | MTT | 78 nM |  | viability | 73.1% |
| Cc1ccc(-c2cc(-c3c(Cl)cccc3Cl)c3c(=O)[nH]c(=O)[nH]c3n2)cc1 | MTT |  | 48 h | IC50 | 42.7 µM |
| CC(=NNC(=O)c1cccnc1)c1ccc(Nc2nnc(-c3ccc(Cl)cc3)c3ccccc23)cc1 | MTT | 0.625 µM | 24 h | viability | 49.9% |
| CC(=NNC(=O)COc1ccc2c(C)c(Cc3ccccc3)c(=O)oc2c1C)c1ccc(Br)cc1 | MTT | 6.3 µg/mL |  | viability | 50.6% |
| COc1ccc(-c2cc(-c3ccc(Br)cc3)c3c(=O)n(C)c(=O)n(C)c3n2)cc1 | MTT |  | 48 h | IC50 | 8.49 µM |
| CC(=NNC(N)=S)c1ccc(Nc2nnc(-c3ccc(Cl)cc3)c3ccccc23)cc1 | MTT | 1.25 µM |  | cell death | 92.3% |
| CC(=O)Nc1ccc(/C(C)=N/N=c2\sc(C(C)=O)nn2-c2ccc(C)cc2)cc1 | MTT | 10 µM |  | viability | 48.8% |
| O=C(Nc1ccc(Oc2nnc(-c3ccc(Cl)cc3)c3ccccc23)cc1)c1cccc([N+](=O)[O-])c1 | MTT | 5 µM | 24 h | viability | 5.16% |
| CC(=O)c1nn(-c2ccc(C)cc2)/c(=N/N=C(\C)c2ccc(NC(=O)c3ccccc3)cc2)s1 | MTT | 5 µM |  | viability | 6.81% |
| CC(=NNC(=O)c1ccncc1)c1ccc(Nc2nnc(-c3ccc(Cl)cc3)c3ccccc23)cc1 | MTT | 2.5 µM | 24 h | viability | 3.92% |
| C=CC(=O)NC1CCN(c2ncc3ncnc(Nc4ccc(Oc5ccc6c(c5)ncn6C)c(C)c4)c3n2)CC1 |  |  |  | EC50 | 0.335 µM |
| O=C(Nc1ccccc1)Nc1ccc(Oc2nnc(-c3ccc(Cl)cc3)c3ccccc23)cc1 | MTT | 0.312 µM | 24 h | viability | 7.03% |
| COc1ccc(-c2cc(-c3ccc(C)cc3)nc3[nH]c(=O)[nH]c(=O)c23)cc1OC | MTT |  | 48 h | IC50 | 34.7 µM |
